Reference: ChEMBL document CHEMBL5036324 (J Med Chem, 2021)
Active and inactive are the calls of the source. The calls are words filed in the database; no cut-off is given here.

Columns and labels:
[1] = target: T1, TLR7 and TLR8 (Homo sapiens) (UniProt Q9NYK1+Q9NR97); assay: Agonist activity at human TLR7/8 expressed in human PBMC cells assessed as induction of IL-6 production at 0.1 to 32 ug/ml incubated for 12 hrs by multiplexed immunoassay; assay type: cell-based; settings: filed as agonist, dose 0.1-32 µg/ml
How it was run: (§1)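 Healthy-volunteer PBMCs from a single donor were isolated by Ficoll−Hypaque gradient and plated at 2.0 × 10⁶ cells/mL. They were stimulated for 12 h with escalating compound concentrations. Supernatants were assayed in duplicate on a 41-analyte magnetic bead cytokine/chemokine panel read by Luminex. EC_max is the concentration giving maximal cytokine induction.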

CT26 [2] = assay: Antitumor activity against mouse CT26 cells implanted in BALB/c mouse assessed as tumor growth delay at 25 ug, ip administered once per week and measured every 3 days for 23 days; assay type: functional, organism-based; settings: dose 25.0 µg, time 23.0 day
How it was run: (§2)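 Subcutaneous CT26 tumours were grown in BALB/c mice, with cells cultured in DMEM/10% FBS. At a mean tumour size of 100 mm³, mice were randomised (n = 5/group). Agonist was given ip once weekly; anti-PD-1 or IgG isotype was given ip at 200 μg twice weekly. Tumour volume (V = 1/2ab²) was measured every 3 days. Mice were euthanised at 2000 mm³.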

CT26 [3] = assay: Antitumor activity against mouse CT26 cells implanted in BALB/c mouse assessed as reduction in tumor volume at 25 ug, ip administered once a week in presence of anti-PD-1 antibodies and measured every 3 days for 23 days; assay type: functional, organism-based; settings: dose 25.0 µg, time 23.0 day; how it was run: as §2
CT26 [4] = assay: Antitumor activity against mouse CT26 cells implanted in BALB/c mouse assessed as tumor growth inhibition at 50 ug, ip administered once a week and measured every 3 days for 23 days relative to control; assay type: functional; settings: dose 50 µg; time 23 day; how it was run: as §2
[5] = target: T1, TLR7 and TLR8 (Homo sapiens); assay: Agonist activity at human TLR7/8 expressed in human PBMC cells assessed as induction of IL-8 production by measuring concentration required to induce maximal response incubated for 12 hrs by multiplexed immunoassay; assay type: cell-based; settings: filed as agonist; how it was run: as §1
[6] = target: T1, TLR7 and TLR8 (Homo sapiens); assay: Agonist activity at human TLR7/8 expressed in human PBMC cells assessed as induction of IL-10 production by measuring concentration required to induce maximal response incubated for 12 hrs by multiplexed immunoassay; assay type: cell-based; settings: filed as agonist; how it was run: as §1
[7] = target: T1, TLR7 and TLR8 (Homo sapiens); assay: Agonist activity at human TLR7/8 expressed in human PBMC cells assessed as induction of MIP-1alpha production by measuring concentration required to induce maximal response incubated for 12 hrs by multiplexed immunoassay; assay type: cell-based; settings: filed as agonist; how it was run: as §1
[8] = target: T1, TLR7 and TLR8 (Homo sapiens); assay: Agonist activity at human TLR7/8 expressed in human PBMC cells assessed as induction of IL-12p40 production by measuring concentration required to induce maximal response incubated for 12 hrs by multiplexed immunoassay; assay type: cell-based; settings: filed as agonist; how it was run: as §1
CT26 [9] = assay: Synergistic antitumor activity against mouse CT26 cells implanted in BALB/c mouse assessed as suppression of tumor growth at 12.5 ug, ip administered once a week in presence of anti-PD-1 antibodies and measured every 3 days for 23 days; assay type: functional, organism-based; settings: dose 12.5 µg, time 23.0 day
[10] = Toxicity in BALB/c mouse implanted with mouse CT26 cells assessed as decrease in body weight at 0.9 g, ip administered on day 4; assay type: organism-based; settings: in vivo
How it was run: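 CT26 cells were grown in DMEM with 10% FBS at 37 °C, 5% CO2, and implanted subcutaneously in BALB/c mice. At a mean tumor volume of 100 mm³, mice were randomized (n = 5 per group). The TLR7/8 agonist was given ip at 25 μg once weekly, with or without anti-PD-1 antibody at 200 μg ip twice weekly. Body weight was tracked over time.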

CT26 [11] = assay: Antitumor immunity against mouse CT26 cells implanted in BALB/c mouse assessed as increase in infiltration of CD4+ TH1 cells at 25 ug, ip administered once a week for 23 days by flow cytometry analysis; assay type: functional, organism-based; settings: dose 25.0 µg, time 23.0 day
How it was run: (§3)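 CT26-bearing BALB/c mice (n = 5) were treated ip once weekly with agonist, alone or with anti-PD-1 (200 μg, twice weekly). Tumours were harvested 23 days after implantation, enzymatically and mechanically dissociated into single cells, and stained for surface markers plus intracellular FoxP3 after fixation/permeabilisation. Cells were gated within CD45⁺ for CD11c⁺ DCs, CD11b⁺F4/80⁺MHCII⁺ (M1), CD206⁺ (M2), CD3/CD4/CD8, and CD4⁺CD25⁺FoxP3⁺ Treg, then analysed by flow cytometry.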

CT26 [12] = assay: Antitumor immunity against mouse CT26 cells implanted in BALB/c mouse assessed as increase in infiltration of CD4+ TH1 cells at 25 ug, ip administered once a week with anti-PD-1 antibody for 23 days by flow cytometry analysis; assay type: functional, organism-based; settings: dose 25.0 µg, time 23.0 day; how it was run: as §3
CT26 [13] = assay: Antitumor immunity against mouse CT26 cells implanted in BALB/c mouse assessed as increase in infiltration of CD8+ T cytotoxic lymphocytes at 25 ug, ip administered once a week with anti-PD-1 antibody for 23 days by flow cytometry analysis; assay type: functional, organism-based; settings: dose 25.0 µg, time 23.0 day; how it was run: as §3
[14] = target: T1, TLR7 and TLR8 (Homo sapiens); assay: Agonist activity at human TLR7/8 expressed in human PBMC cells assessed as induction of G-CSF production by measuring concentration required to induce maximal response incubated for 12 hrs by multiplexed immunoassay; assay type: cell-based; settings: filed as agonist; how it was run: as §1
CT26 [15] = assay: Synergistic antitumor activity against mouse CT26 cells implanted in BALB/c mouse assessed as reduction in tumor size at 25 ug, ip administered once a week in presence of anti-PD-1 antibodies and measured every 3 days for 23 days; assay type: functional, organism-based; settings: dose 25.0 µg, time 23.0 day

SMILES | Activity [1] | Activity (CT26 [2]) | Activity (CT26 [3]) | TGI (CT26 [4]) [%] | ECmax [5] [µg/mL] | ECmax [6] [µg/mL] | ECmax [7] [µg/mL] | ECmax [8] [µg/mL] | Activity (CT26 [9]) | Activity [10] | Activity (CT26 [11]) | Activity (CT26 [12]) | Activity (CT26 [13]) | ECmax [14] [µg/mL] | Activity (CT26 [15])
COCCNc1nc(N)nc2ccc(Cc3ccc(CN(C)C)cc3)nc12 | Active | Active | Active | 82.8 | – | – | – | – | – | – | – | – | – | – | –
CCCCNc1nc(N)nc2ccc(Cc3ccc(CN(C)C)cc3)nc12 | – | – | – | – | 0.1 | 0.1 | 0.1 | 0.1 | Active | Toxic | Active | Active | Active | 0.1 | inactive
